≈ marks a conversion by molar mass, not a printed value.
What was measured:
[1] = biological target: T1, ATP-dependent translocase ABCB1 (Homo sapiens, UniProt P08183); assay: Inhibition of P-gp overexpressed in human MDA435/LCC6MDR cells assessed as accumulation of doxorubicin after 150 mins by fluorescence spectrophotometric analysis; type: cell-based; conditions: 2.5 h
Outline: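 1 × 10⁶ LCC6MDR or LCC6 cells incubated with 20 μM DOX and graded modulator for 150 min at 37 °C, with 0.4% DMSO as negative control. Cells washed and lysed in 0.75 M HCl, 0.2% Triton X-100 in isopropanol. DOX fluorescence read at ex 460/em 610 nm. N = 2–5.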

Homo sapiens [2] = species: Homo sapiens; assay: Inhibition of P-gp-mediated paclitaxel resistance in human LCC6MDR cells assessed as fold decrease in paclitaxel IC50 for cytotoxic activity at 1 uM after 5 days by MTS assay relative to parental cells; type: cell-based
[3] = Cytotoxicity against human LCC-6 cells after 72 hrs; type: functional, cell-based; conditions: LCC-6, 72 h
Outline: (§1)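 Cells seeded at 1 × 10⁴ per well in supplemented DMEM and given graded doses of dimer for 72 h at 37 °C, 5% CO₂. Survival measured and IC50 derived. N = 1–3 independent experiments, mean ± SEM.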

[4] = Therapeutic index, ratio of IC50 for L929 cells to EC50 for reversing paclitaxel resistance in human MDA435/LCC6MDR cells; type: cell-based; conditions: L929 cells (IC50) and MDA435/LCC6MDR cells (EC50)
Homo sapiens [5] = species: Homo sapiens; assay: Inhibition of P-gp-mediated paclitaxel resistance in human LCC6MDR cells assessed as fold decrease in paclitaxel IC50 for cytotoxic activity at 0.5 uM after 5 days by MTS assay relative to parental cells; type: cell-based
L929 = assay: Cytotoxicity against mouse L929 cells after 72 hrs; type: cell-based; conditions: L929, 72 h; outline: as §1
MDR = assay: Cytotoxicity against human MDA435/LCC6MDR cells expressing MDR after 72 hrs; type: functional, cell-based; outline: as §1
[6] = Reversal of P-gp-mediated paclitaxel-resistance in human LCC6MDR cells after 5 days by MTS assay; type: cell-based; conditions: 120 h
[7] = Reversal of P-gp-mediated doxorubicin-resistance in human LCC6MDR cells after 5 days by MTS assay; type: cell-based; conditions: 120 h
[8] = biological target: T2, Broad substrate specificity ATP-binding cassette transporter ABCG2 (Homo sapiens, UniProt Q9UNQ0); assay: Inhibition of BCRP-mediated topotecan resistance in human HEK293/R2 cells assessed as fold decrease in topotecan IC50 for cytotoxic activity at 0.5 uM after 5 days by MTS assay relative to parental cell; type: cell-based; conditions: hek293/r2, 120 h
T2 sequence (Q9UNQ0 whole entry): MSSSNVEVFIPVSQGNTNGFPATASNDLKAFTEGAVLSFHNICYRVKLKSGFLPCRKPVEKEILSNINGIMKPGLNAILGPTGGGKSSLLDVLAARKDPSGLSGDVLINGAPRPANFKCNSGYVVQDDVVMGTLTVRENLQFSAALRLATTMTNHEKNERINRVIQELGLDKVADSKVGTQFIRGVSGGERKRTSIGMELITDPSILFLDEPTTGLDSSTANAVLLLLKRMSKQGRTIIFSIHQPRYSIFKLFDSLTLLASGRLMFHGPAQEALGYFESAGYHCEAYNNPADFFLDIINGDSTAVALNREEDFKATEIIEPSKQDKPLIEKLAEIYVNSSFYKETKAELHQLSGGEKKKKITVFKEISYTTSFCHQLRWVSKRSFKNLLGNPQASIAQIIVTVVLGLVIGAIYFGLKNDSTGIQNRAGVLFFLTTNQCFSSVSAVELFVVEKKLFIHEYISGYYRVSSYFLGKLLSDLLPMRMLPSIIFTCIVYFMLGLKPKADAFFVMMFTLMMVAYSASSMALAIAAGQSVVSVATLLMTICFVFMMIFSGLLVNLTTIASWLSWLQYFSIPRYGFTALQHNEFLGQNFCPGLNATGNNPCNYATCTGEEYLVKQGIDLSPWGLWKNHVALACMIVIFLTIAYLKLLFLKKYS
Outline: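 Viability read by MTS. Topotecan IC50 taken from dose-response curves. Fold change = IC50 without modulator / IC50 with modulator. Parental HEK293/pcDNA3.1 tested for reference. N = 2−4 independent experiments, mean ± SEM.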

[9] = biological target: T1, ATP-dependent translocase ABCB1; assay: Competitive inhibition of P-gp overexpressed in human MDA435/LCC6MDR cells assessed as accumulation of doxorubicin by Lineweaver-Burk plot analysis; type: cell-based
[10] = Reversal of P-gp-mediated vincristine-resistance in human LCC6MDR cells after 5 days by MTS assay; type: cell-based; conditions: 120 h
Homo sapiens [11] = species: Homo sapiens; assay: Reduction in P-gp-mediated drug uptake in human MDA435/LCC6MDR cells at 10 uM for 120 mins by HPLC analysis relative to parental cells; type: cell-based
Outline: (§2)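 7.5 × 10⁶ LCC6 or LCC6MDR cells in 5 mL DMEM incubated with compound at 10 or 100 μM for 120 min at 37 °C. Cells washed, lysed by freeze–thaw in acetonitrile with 20% formic acid, and processed. Compound quantified by normal-phase HPLC-UV at 315 nm against a chloroform calibration curve of 0.25–25 μg/mL. N = 1–2.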

Homo sapiens [12] = species: Homo sapiens; assay: Reduction in P-gp-mediated drug uptake in human MDA435/LCC6MDR cells at 100 uM for 120 mins by HPLC analysis relative to parental cells; type: cell-based; outline: as §2
[13] = biological target: Multidrug resistance-associated protein 1 (Homo sapiens, UniProt P33527); assay: Inhibition of MRP1-mediated doxorubicin resistance in human 2008/MRP1 cells assessed as fold decrease in doxorubicin IC50 for cytotoxic activity at 0.5 uM after 5 days by MTS assay relative to parental cell; type: cell-based; conditions: 2008/mrp1, 120 h
Multidrug resistance-associated protein 1, sequence (P33527 whole entry): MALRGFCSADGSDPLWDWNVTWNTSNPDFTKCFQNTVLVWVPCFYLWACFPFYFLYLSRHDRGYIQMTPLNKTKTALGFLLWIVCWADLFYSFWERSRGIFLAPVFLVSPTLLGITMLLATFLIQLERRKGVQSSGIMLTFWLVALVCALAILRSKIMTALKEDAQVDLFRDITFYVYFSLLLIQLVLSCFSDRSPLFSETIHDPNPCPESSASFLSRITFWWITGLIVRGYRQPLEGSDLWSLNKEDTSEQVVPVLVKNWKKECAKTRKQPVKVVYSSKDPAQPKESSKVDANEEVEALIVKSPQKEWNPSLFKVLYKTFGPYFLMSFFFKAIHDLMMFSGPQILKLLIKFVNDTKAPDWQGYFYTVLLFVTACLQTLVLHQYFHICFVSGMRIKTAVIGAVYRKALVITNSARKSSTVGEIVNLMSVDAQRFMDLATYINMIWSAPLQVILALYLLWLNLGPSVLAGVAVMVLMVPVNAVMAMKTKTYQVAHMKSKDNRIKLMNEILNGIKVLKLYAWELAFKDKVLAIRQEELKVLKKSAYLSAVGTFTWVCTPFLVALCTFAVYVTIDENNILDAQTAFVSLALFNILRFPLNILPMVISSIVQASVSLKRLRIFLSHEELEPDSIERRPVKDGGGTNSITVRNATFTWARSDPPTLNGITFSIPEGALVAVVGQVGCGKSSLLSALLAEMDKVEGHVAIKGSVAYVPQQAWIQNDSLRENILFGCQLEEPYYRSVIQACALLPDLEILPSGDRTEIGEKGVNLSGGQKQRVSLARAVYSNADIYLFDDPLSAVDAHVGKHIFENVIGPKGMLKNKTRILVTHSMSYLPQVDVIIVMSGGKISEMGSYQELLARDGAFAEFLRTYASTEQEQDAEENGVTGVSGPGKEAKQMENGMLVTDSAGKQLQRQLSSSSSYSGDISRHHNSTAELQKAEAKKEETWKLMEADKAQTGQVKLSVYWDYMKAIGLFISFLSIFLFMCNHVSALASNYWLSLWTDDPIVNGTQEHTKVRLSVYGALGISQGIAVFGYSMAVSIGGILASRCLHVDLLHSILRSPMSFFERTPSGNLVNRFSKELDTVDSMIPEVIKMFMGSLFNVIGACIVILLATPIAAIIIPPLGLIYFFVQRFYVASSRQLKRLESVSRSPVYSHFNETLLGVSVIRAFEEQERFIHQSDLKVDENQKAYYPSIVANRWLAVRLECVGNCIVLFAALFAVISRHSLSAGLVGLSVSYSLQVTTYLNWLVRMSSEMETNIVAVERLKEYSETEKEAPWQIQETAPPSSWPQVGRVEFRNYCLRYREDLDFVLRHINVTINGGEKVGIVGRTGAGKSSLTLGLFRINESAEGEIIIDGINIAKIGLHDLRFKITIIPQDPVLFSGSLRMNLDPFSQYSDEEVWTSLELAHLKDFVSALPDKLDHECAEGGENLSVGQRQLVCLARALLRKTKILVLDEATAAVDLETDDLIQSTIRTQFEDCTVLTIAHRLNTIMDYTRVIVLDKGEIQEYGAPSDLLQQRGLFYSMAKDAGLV

[14] = Reversal of P-gp-mediated vinblastin-resistance in human LCC6MDR cells after 5 days by MTS assay; type: cell-based; conditions: 120 h
[15] = Reversal of P-gp-mediated mitoxantrone-resistance in human LCC6MDR cells after 5 days by MTS assay; type: cell-based; conditions: 120 h
P-gp (ABCB1) = P-gp (ABCB1) (Homo sapiens, UniProt P08183); assay: Increase in human P-gp ATPase activity at 200 uM by luciferase assay relative to basal level; conditions: read-out: FC
P-gp (ABCB1), sequence (P08183 whole entry): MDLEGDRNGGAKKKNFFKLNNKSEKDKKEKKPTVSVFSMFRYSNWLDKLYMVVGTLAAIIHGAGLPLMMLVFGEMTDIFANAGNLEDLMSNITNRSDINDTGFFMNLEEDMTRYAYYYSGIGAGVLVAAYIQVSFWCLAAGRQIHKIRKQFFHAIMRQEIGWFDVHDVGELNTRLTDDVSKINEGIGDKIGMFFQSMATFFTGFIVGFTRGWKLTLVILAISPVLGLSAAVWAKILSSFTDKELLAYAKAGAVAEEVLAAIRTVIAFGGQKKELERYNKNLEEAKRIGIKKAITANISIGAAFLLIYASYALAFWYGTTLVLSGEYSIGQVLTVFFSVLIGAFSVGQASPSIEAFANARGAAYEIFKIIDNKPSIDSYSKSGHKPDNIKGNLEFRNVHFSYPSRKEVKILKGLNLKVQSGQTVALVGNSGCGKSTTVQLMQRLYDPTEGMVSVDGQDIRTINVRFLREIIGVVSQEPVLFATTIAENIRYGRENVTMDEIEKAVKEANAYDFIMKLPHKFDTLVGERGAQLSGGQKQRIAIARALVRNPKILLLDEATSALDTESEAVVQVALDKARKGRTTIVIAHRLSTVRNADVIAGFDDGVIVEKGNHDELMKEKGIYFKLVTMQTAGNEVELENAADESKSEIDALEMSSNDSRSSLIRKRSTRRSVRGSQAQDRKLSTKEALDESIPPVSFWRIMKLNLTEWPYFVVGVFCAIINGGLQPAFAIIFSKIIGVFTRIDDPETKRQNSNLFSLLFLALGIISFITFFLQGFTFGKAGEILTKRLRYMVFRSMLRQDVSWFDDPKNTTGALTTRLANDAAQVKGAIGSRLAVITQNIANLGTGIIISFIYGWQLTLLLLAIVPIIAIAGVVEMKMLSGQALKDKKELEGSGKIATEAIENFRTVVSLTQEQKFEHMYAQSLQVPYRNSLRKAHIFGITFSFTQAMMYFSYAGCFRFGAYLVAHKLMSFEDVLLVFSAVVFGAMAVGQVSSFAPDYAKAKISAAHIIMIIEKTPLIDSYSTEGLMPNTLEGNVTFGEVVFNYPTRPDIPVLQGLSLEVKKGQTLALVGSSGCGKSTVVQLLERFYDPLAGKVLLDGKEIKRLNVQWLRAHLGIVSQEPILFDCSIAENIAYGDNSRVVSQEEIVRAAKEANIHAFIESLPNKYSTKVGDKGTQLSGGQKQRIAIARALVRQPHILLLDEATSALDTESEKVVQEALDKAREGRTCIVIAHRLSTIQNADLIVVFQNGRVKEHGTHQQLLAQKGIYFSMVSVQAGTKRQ
Outline: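 Human P-gp membrane fraction (about 25 μg) incubated with compound at 200 μM, 0.5% DMSO basal or 100 μM vanadate. Reaction started with 5 mM MgATP, 1 h at 37 °C. Remaining ATP read by luciferase luminescence after 20 min at room temperature. Activity normalized to basal and given as stimulation fold. N = 2.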

[16] = Reversal of P-gp-mediated daunorubicin-resistance in human LCC6MDR cells after 5 days by MTS assay; type: cell-based; conditions: 120 h
[17] = biological target: T1, ATP-dependent translocase ABCB1; assay: Competitive inhibition of P-gp overexpressed in human MDA435/LCC6MDR cells assessed as accumulation of doxorubicin by Dixon plot analysis; type: cell-based

T1 sequence (P08183 whole entry): as above

MIC [1] | inhibition (INH) [1] | SMILES | Ratio (Homo sapiens [2]) | IC50 [3] | selectivity ratio [4] | Ratio (Homo sapiens [5]) | IC50 (L929) | IC50 (MDR) | EC50 [6] | other results
8 µM (≈ 3.64 µg/mL) | Dose-dependent effect | COc1ccc(CCN(C)CCCC(C#N)(c2ccc(OC)c(OC)c2)C(C)C)cc1OC (stereo not given) |  |  |  |  |  |  |  | 
 |  | O=c1cc(-c2ccc(OCCOCCN(CCOCCOc3ccc(-c4cc(=O)c5ccccc5o4)cc3)Cc3cccc(F)c3)cc2)oc2ccccc12 | 118 | > 100 µM | > 337 | 36.5 | > 87 µM | > 100 µM | 0.258 µM | 
0.5 µM (≈ 0.362 µg/mL) | Dose-dependent effect | O=c1cc(-c2ccc(OCCOCCN(CCOCCOc3ccc(-c4cc(=O)c5ccccc5o4)cc3)Cc3ccccc3)cc2)oc2ccccc12 | 139 | > 75 µM | 574 | 58.9 | 85 µM | > 63 µM | 0.148 µM | EC50 [7]: 0.131 µM; Ratio [8]: 3.8; Ki [9]: 0.34 µM; EC50 [10]: 0.179 µM; fold change (FC) (Homo sapiens [11]): 1.7; fold change (FC) (Homo sapiens [12]): 2.1; Ratio [13]: 2.1; EC50 [14]: 0.173 µM; EC50 [15]: 0.09 µM; fold induction at 200 µM (P-gp (ABCB1)): 2.7; EC50 [16]: 0.095 µM; Ki [17]: 0.28 µM
